Data set [1] concerns snake venom phosphodiesterase. Nature of the data set: Chemical stability in presence of snake venom phosphodiesterase assessed as half life. In kind it is physicochemical.
A further data set has as its system Mus musculus. In words: Reduction in PTEN mRNA expression in BALB/c mouse liver at 12 mg/kg, ip administered as single dose measured 72 hrs post dose. Format: functional. In outline: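 Single ip injection at 12 or 60 mg/kg of phosphorothioate gapmer (14-base deoxy gap, two modified nucleotides per wing) against PTEN in Balb-c mice, n = 4/group. After sacrifice, liver PTEN mRNA reported as % down-regulation versus saline controls, and plasma ALT (IU/L) measured as the liver toxicity read-out.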

Structures are written as SMILES. Calls of active or inactive are those of the source. The calls are words filed in the database; no cut-off is given here.

For the compound `Cc1cn([C@H]2C[C@H](OP(=O)(O)OC[C@H]3O[C@@H](n4cc(C)c(=O)[nH]c4=O)C[C@@H]3OP(=O)(O)OC[C@H]3O[C@@H](n4cc(C)c(=O)[nH]c4=O)C[C@@H]3OP(=O)(O)OC[C@H]3O[C@@H](n4cc(C)c(=O)[nH]c4=O)C[C@@H]3OP(=O)(O)OC[C@H]3O[C@@H](n4cc(C)c(=O)[nH]c4=O)C[C@@H]3OP(=O)(O)OC[C@H]3O[C@@H](n4cc(C)c(=O)[nH]c4=O)C[C@@H]3OP(=O)(O)OC[C@H]3O[C@@H](n4cc(C)c(=O)[nH]c4=O)C[C@@H]3OP(=O)(O)OC[C@H]3O[C@@H](n4cc(C)c(=O)[nH]c4=O)C[C@@H]3OP(=O)(O)OC[C@H]3O[C@@H](n4cc(C)c(=O)[nH]c4=O)C[C@@H]3OP(=O)(O)OC[C@H]3O[C@@H](n4cc(C)c(=O)[nH]c4=O)C[C@@H]3OP(=O)(O)OC[C@@]34CO[C@@H]([C@H](n5ccc(=O)[nH]c5=O)O3)[C@@H]4OP(=O)(O)O[C@@H](C)[C@@]34CO[C@@H]([C@H](n5ccc(=O)[nH]c5=O)O3)[C@@H]4O)[C@@H](CO)O2)c(=O)[nH]c1=O`, the half-life (usually the time in which the quantity being followed falls by half) in data set [1] is 8.1 h.

Regarding `Cc1cn([C@H]2C[C@H](OP(=O)(O)OC[C@H]3O[C@@H](n4cc(C)c(=O)[nH]c4=O)C[C@@H]3OP(=O)(O)OC[C@H]3O[C@@H](n4cc(C)c(=O)[nH]c4=O)C[C@@H]3OP(=O)(O)OC[C@H]3O[C@@H](n4cc(C)c(=O)[nH]c4=O)C[C@@H]3OP(=O)(O)OC[C@H]3O[C@@H](n4cc(C)c(=O)[nH]c4=O)C[C@@H]3OP(=O)(O)OC[C@H]3O[C@@H](n4cc(C)c(=O)[nH]c4=O)C[C@@H]3OP(=O)(O)OC[C@H]3O[C@@H](n4cc(C)c(=O)[nH]c4=O)C[C@@H]3OP(=O)(O)OC[C@H]3O[C@@H](n4cc(C)c(=O)[nH]c4=O)C[C@@H]3OP(=O)(O)OC[C@H]3O[C@@H](n4cc(C)c(=O)[nH]c4=O)C[C@@H]3OP(=O)(O)OC[C@H]3O[C@@H](n4cc(C)c(=O)[nH]c4=O)C[C@@H]3OP(=O)(O)OC[C@@]34CO[C@@H]([C@H](n5ccc(=O)[nH]c5=O)O3)[C@@H]4OP(=O)(O)O[C@H](C)[C@@]34CO[C@@H]([C@H](n5ccc(=O)[nH]c5=O)O3)[C@@H]4O)[C@@H](CO)O2)c(=O)[nH]c1=O`, the half-life in data set [1] is 3.5 h.

In the case of `Cc1cn([C@@H]2O[C@@]3(COP(O)(=S)O[C@H]4[C@H]5OC[C@]4(COP(O)(=S)O[C@H]4[C@H]6OC[C@]4(COP(O)(=S)O[C@H]4[C@H]7OC[C@]4(COP(O)(=S)O[C@H]4[C@H]8OC[C@]4(COP(O)(=S)O[C@H]4[C@H]9OC[C@]4(COP(O)(=S)O[C@H]4[C@H]%10OC[C@]4(COP(O)(=S)O[C@H]4[C@H]%11OC[C@]4(COP(O)(=S)O[C@H]4[C@H]%12OC[C@]4(COP(O)(=S)O[C@H]4[C@H]%13OC[C@]4([C@H](C)O)O[C@H]%13n4ccc(N)nc4=O)O[C@H]%12n4ccc(=O)[nH]c4=O)O[C@H]%11n4cnc%11c(=O)[nH]c(N)nc%114)O[C@H]%10n4ccc(N)nc4=O)O[C@H]9n4cc(C)c(=O)[nH]c4=O)O[C@H]8n4cnc8ncnc(N)c84)O[C@H]7[n+]4c[nH]c7nc(N)[nH]c(=O)c74)O[C@H]6n4ccc(N)nc4=O)O[C@H]5n4ccc(N)nc4=O)CO[C@@H]2[C@@H]3OP(O)(=S)OC[C@@]23CO[C@@H]([C@H](n4ccc(N)nc4=O)O2)[C@@H]3OP(O)(=S)OC[C@@]23CO[C@@H]([C@H](n4cc(C)c(=O)[nH]c4=O)O2)[C@@H]3OP(O)(=S)OC[C@@]23CO[C@@H]([C@H]([n+]4c[nH]c5nc(N)[nH]c(=O)c54)O2)[C@@H]3OP(O)(=S)OC[C@@]23CO[C@@H]([C@H]([n+]4c[nH]c5nc(N)[nH]c(=O)c54)O2)[C@@H]3OP(O)(=S)OC[C@@]23CO[C@@H]([C@H](n4cnc5ncnc(N)c54)O2)[C@@H]3OP(O)(=S)OC[C@@]23CO[C@@H]([C@H](n4cc(C)c(=O)[nH]c4=O)O2)[C@@H]3OP(O)(=S)OC[C@@]23CO[C@@H]([C@H](n4ccc(=O)[nH]c4=O)O2)[C@@H]3OP(O)(=S)OC[C@@]23CO[C@@H]([C@H](n4ccc(=O)[nH]c4=O)O2)[C@@H]3O)c(=O)[nH]c1=O` (some centres undefined), the inhibition result with Mus musculus is “Active”.

As for `Cc1cn([C@H]2CC(OP(=O)(O)OC[C@H]3O[C@@H](n4cc(C)c(=O)[nH]c4=O)C[C@@H]3OP(=O)(O)OC[C@H]3O[C@@H](n4cc(C)c(=O)[nH]c4=O)C[C@@H]3OP(=O)(O)OC[C@H]3O[C@@H](n4cc(C)c(=O)[nH]c4=O)C[C@@H]3OP(=O)(O)OC[C@H]3O[C@@H](n4cc(C)c(=O)[nH]c4=O)C[C@@H]3OP(=O)(O)OC[C@H]3O[C@@H](n4cc(C)c(=O)[nH]c4=O)C[C@@H]3OP(=O)(O)OC[C@H]3O[C@@H](n4cc(C)c(=O)[nH]c4=O)C[C@@H]3OP(=O)(O)OC[C@H]3O[C@@H](n4cc(C)c(=O)[nH]c4=O)C[C@@H]3OP(=O)(O)OC[C@H]3O[C@@H](n4cc(C)c(=O)[nH]c4=O)C[C@@H]3OP(=O)(O)OC[C@H]3O[C@@H](n4cc(C)c(=O)[nH]c4=O)C[C@@H]3OP(=O)(O)OC[C@@]34CO[C@@H]([C@H](n5ccc(=O)[nH]c5=O)O3)[C@@H]4OP(=O)(O)OC[C@@]34CO[C@@H]([C@H](n5ccc(=O)[nH]c5=O)O3)[C@@H]4O)[C@@H](CO)O2)c(=O)[nH]c1=O` (some centres undefined), in data set [1], the half-life turned out to be 0.0433 h.
